Assay results as given in ChEMBL document CHEMBL4251757 (J Med Chem, 2018).
Blank lines part the entries; values can stand above or below the compound they belong to.

Assays:
[1] = target: T1, Oxoeicosanoid receptor 1 (Homo sapiens, UniProt Q8TDS5); test: Antagonist activity at OXE receptor in human neutrophils assessed as inhibition of 5-oxo-ETE-induced calcium mobilization incubated for 2 mins followed by 5-oxo-ETE addition measured after 1 min by fluorescence assay; assay type: functional
Procedure, shortened: (§1)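 Human neutrophils were isolated from healthy donors by dextran sedimentation and Ficoll-Paque centrifugation, then loaded with indo-1. Fluorescence was read at 37 °C in a stirred cuvette. Antagonist was added at various concentrations; 2 min later 5-oxo-ETE (10 nM) was added. Digitonin (final 0.1%) followed 1 min later to give maximal fluorescence.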

[2] = Half life in cynomolgus monkey plasma at 15 mg/kg administered via oral gavage by RP-HPLC analysis; assay type: ADME, organism-based, Macaca fascicularis
[3] = Drug level in cynomolgus monkey plasma treated with 30 mg/kg 5-(5-Chloro-1-methyl-2-(6-phenylhexyl)-1H-indol-3-yl)-3-methyl-5-oxopentanoic Acid administered via oral gavage assessed as compound formation after 12 hrs by RP-HPLC analysis; assay type: ADME, organism-based, Macaca fascicularis; details: in vivo
Procedure, shortened: (§2)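 Monkeys received 30 mg/kg by oral gavage in EtOH/20 mM NaHCO3 pH 8.0 vehicle. A plasma extract taken 12 h later was run by RP-HPLC on a C18 column (4 µm, 3.9 x 150 mm) with a 15-min gradient of 70–100% MeOH in H2O, both containing 0.02% HOAc. The tetramethylene analog served as internal standard.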

[4] = Plasma concentration in cynomolgus monkey at 30 mg/kg administered via oral gavage after 24 hrs by chiral-HPLC analysis; assay type: ADME, organism-based, Macaca fascicularis
Procedure, shortened: (§3)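 After oral gavage of racemate at 30 mg/kg, plasma C025 or its metabolite was isolated by RP-HPLC, then run by chiral HPLC on Cellulose-1 at 2 ml/min and 30 °C. Mobile phase was hexane/MeOH/HOAc 97.5:2.5:0.1 for parent and 97:3:0.1 for metabolite. Samples were taken at 4 h and 24 h; n=2 for enantiomer levels.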

[5] = Drug metabolism in cynomolgus monkey plasma at 30 mg/kg administered via oral gavage assessed as metabolite (S)-5-(5-Chloro-2-((S)-1-hydroxy-6-phenylhexyl)-1-methyl-1Hindol-3-yl)-3-methyl-5-oxopentanoic acid formation after 24 hrs by chiral-HPLC analysis; assay type: ADME, organism-based, Macaca fascicularis; details: in vivo; procedure, shortened: as §3
[6] = Tmax in cynomolgus monkey plasma at 15 mg/kg administered via oral gavage by RP-HPLC analysis; assay type: ADME, organism-based, Macaca fascicularis
[7] = AUC (0 to 24 hrs) in cynomolgus monkey plasma at 15 mg/kg administered via oral gavage by RP-HPLC analysis; assay type: ADME, organism-based, Macaca fascicularis; parameters: time < 24 hr, dose 15 mg/kg, route oral
[8] = Cmax in cynomolgus monkey plasma at 15 mg/kg administered via oral gavage by RP-HPLC analysis; assay type: ADME, organism-based, Macaca fascicularis; parameters: dose 15 mg/kg, route oral
[9] = Tmax in cynomolgus monkey plasma at 30 mg/kg administered via oral gavage by RP-HPLC analysis; assay type: ADME, organism-based, Macaca fascicularis
Procedure, shortened: (§4)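 Female cynomolgus monkeys (2.5–3.5 kg). Compound dissolved in EtOH at 75 mg/mL, diluted in 10 volumes of 20 mM NaHCO3 pH 8.0 (9.1% EtOH) and given by oral gavage; 4.4 mL/kg for 30 mg/kg, 2.2 mL/kg for lower doses. Blood drawn into heparin pre-dose and at 0.5, 1, 2, 4, 8, 12, 24 h, sometimes 3 and 7 days. Plasma diluted with 2 volumes MeOH plus internal standard, then RP-HPLC.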

[10] = AUC (0 to 24 hrs) in cynomolgus monkey plasma at 30 mg/kg administered via oral gavage by RP-HPLC analysis; assay type: ADME, organism-based, Macaca fascicularis; parameters: dose 30 mg/kg, time < 24 hr, route oral; procedure, shortened: as §4
[11] = Half life in cynomolgus monkey plasma at 30 mg/kg administered via oral gavage by RP-HPLC analysis; assay type: ADME, organism-based, Macaca fascicularis; procedure, shortened: as §4
[12] = Cmax in cynomolgus monkey plasma at 30 mg/kg administered via oral gavage by RP-HPLC analysis; assay type: ADME, organism-based, Macaca fascicularis; parameters: dose 30 mg/kg, route oral; procedure, shortened: as §4
[13] = Cmax in cynomolgus monkey plasma at 2 mg/kg administered via oral gavage by RP-HPLC analysis; assay type: ADME, organism-based, Macaca fascicularis; parameters: dose 2 mg/kg, route oral; procedure, shortened: as §4
[14] = Tmax in cynomolgus monkey plasma at 5 mg/kg administered via oral gavage by RP-HPLC analysis; assay type: ADME, organism-based, Macaca fascicularis; procedure, shortened: as §4
[15] = Tmax in cynomolgus monkey plasma at 2 mg/kg administered via oral gavage by RP-HPLC analysis; assay type: ADME, organism-based, Macaca fascicularis; procedure, shortened: as §4
[16] = Tmax in cynomolgus monkey plasma at 1 mg/kg administered via oral gavage by RP-HPLC analysis; assay type: ADME, organism-based, Macaca fascicularis; procedure, shortened: as §4
[17] = Half life in cynomolgus monkey plasma at 10 mg/kg administered via oral gavage by RP-HPLC analysis; assay type: ADME, organism-based, Macaca fascicularis; procedure, shortened: as §4
[18] = Plasma concentration in cynomolgus monkey at 30 mg/kg administered via oral gavage after 7 days by RP-HPLC analysis; assay type: ADME, organism-based, Macaca fascicularis; procedure, shortened: as §4
[19] = AUC (0 to 24 hrs) in cynomolgus monkey plasma at 2 mg/kg administered via oral gavage by RP-HPLC analysis; assay type: ADME, organism-based, Macaca fascicularis; parameters: dose 2 mg/kg, time < 24 hr, route oral; procedure, shortened: as §4
[20] = AUC (0 to 24 hrs) in cynomolgus monkey plasma at 5 mg/kg administered via oral gavage by RP-HPLC analysis; assay type: ADME, organism-based, Macaca fascicularis; parameters: dose 5 mg/kg, time < 24 hr, route oral; procedure, shortened: as §4
[21] = Tmax in cynomolgus monkey plasma at 10 mg/kg administered via oral gavage by RP-HPLC analysis; assay type: ADME, organism-based, Macaca fascicularis; procedure, shortened: as §4
[22] = Half life in cynomolgus monkey plasma at 2 mg/kg administered via oral gavage by RP-HPLC analysis; assay type: ADME, organism-based, Macaca fascicularis; procedure, shortened: as §4
[23] = AUC (0 to 24 hrs) in cynomolgus monkey plasma at 1 mg/kg administered via oral gavage by RP-HPLC analysis; assay type: ADME, organism-based, Macaca fascicularis; parameters: time < 24 hr, dose 1 mg/kg, route oral; procedure, shortened: as §4
[24] = Cmax in cynomolgus monkey plasma at 1 mg/kg administered via oral gavage by RP-HPLC analysis; assay type: ADME, organism-based, Macaca fascicularis; parameters: dose 1 mg/kg, route oral; procedure, shortened: as §4
[25] = Drug metabolism in cynomolgus monkey plasma at 30 mg/kg administered via oral gavage assessed as metabolite (R)-5-(5-Chloro-2-((S)-1-hydroxy-6-phenylhexyl)-1-methyl-1Hindol-3-yl)-3-methyl-5-oxopentanoic acid formation after 4 hrs by chiral-HPLC analysis; assay type: ADME, organism-based, Macaca fascicularis; details: in vivo; procedure, shortened: as §3
[26] = Half life in cynomolgus monkey plasma at 1 mg/kg administered via oral gavage by RP-HPLC analysis; assay type: ADME, organism-based, Macaca fascicularis; procedure, shortened: as §4
[27] = Half life in cynomolgus monkey plasma at 5 mg/kg administered via oral gavage by RP-HPLC analysis; assay type: ADME, organism-based, Macaca fascicularis; procedure, shortened: as §4
[28] = Cmax in cynomolgus monkey plasma at 5 mg/kg administered via oral gavage by RP-HPLC analysis; assay type: ADME, organism-based, Macaca fascicularis; parameters: dose 5 mg/kg, route oral; procedure, shortened: as §4
[29] = Plasma concentration in cynomolgus monkey at 30 mg/kg administered via oral gavage after 3 days by RP-HPLC analysis; assay type: ADME, organism-based, Macaca fascicularis; procedure, shortened: as §4
[30] = Cmax in cynomolgus monkey plasma at 10 mg/kg administered via oral gavage by RP-HPLC analysis; assay type: ADME, organism-based, Macaca fascicularis; parameters: dose 10 mg/kg, route oral; procedure, shortened: as §4
[31] = AUC (0 to 24 hrs) in cynomolgus monkey plasma at 10 mg/kg administered via oral gavage by RP-HPLC analysis; assay type: ADME, organism-based, Macaca fascicularis; parameters: time < 24 hr, dose 10 mg/kg, route oral; procedure, shortened: as §4
[32] = target: T1, Oxoeicosanoid receptor 1; test: Antagonist activity at OXE receptor in human neutrophils assessed as inhibition of 5-oxo-ETE-induced calcium mobilization incubated for 2 mins followed by 5-oxo-ETE addition by fluorescence assay; assay type: functional; procedure, shortened: as §1
[33] = Drug metabolism in cynomolgus monkey plasma at 30 mg/kg administered via oral gavage assessed as phenylpentamethylene side chain modification after 12 hrs by RP-HPLC analysis; assay type: ADME, organism-based, Macaca fascicularis; details: in vivo; procedure, shortened: as §2
[34] = Drug metabolism in cynomolgus monkey plasma at 30 mg/kg administered via oral gavage assessed as metabolite (S)-5-(5-Chloro-2-((S)-1-hydroxy-6-phenylhexyl)-1-methyl-1Hindol-3-yl)-3-methyl-5-oxopentanoic acid formation after 12 hrs by RP-HPLC analysis; assay type: ADME, organism-based, Macaca fascicularis; details: in vivo; procedure, shortened: as §2
[35] = Plasma concentration in cynomolgus monkey at 30 mg/kg administered as oral gavage measured after 8 hrs by RP-HPLC analysis; assay type: ADME, organism-based, Macaca fascicularis; procedure, shortened: as §4
[36] = Plasma concentration in cynomolgus monkey at 30 mg/kg administered as oral gavage measured after 1 hr by RP-HPLC analysis; assay type: ADME, organism-based, Macaca fascicularis; procedure, shortened: as §4

T1 sequence (Q8TDS5 whole entry): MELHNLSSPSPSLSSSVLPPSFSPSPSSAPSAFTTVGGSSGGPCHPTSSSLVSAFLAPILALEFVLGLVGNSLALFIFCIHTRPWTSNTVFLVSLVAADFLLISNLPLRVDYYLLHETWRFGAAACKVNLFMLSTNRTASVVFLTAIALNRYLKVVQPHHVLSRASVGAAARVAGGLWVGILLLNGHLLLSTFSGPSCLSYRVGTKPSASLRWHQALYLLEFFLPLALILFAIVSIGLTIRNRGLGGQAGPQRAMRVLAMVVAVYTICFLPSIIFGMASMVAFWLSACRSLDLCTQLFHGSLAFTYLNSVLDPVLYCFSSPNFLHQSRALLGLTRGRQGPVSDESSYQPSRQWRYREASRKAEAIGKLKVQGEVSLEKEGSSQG

Compound: C[C@@H](CC(=O)O)CC(=O)c1c([C@H](O)CCCCCc2ccccc2)n(C)c2ccc(Cl)cc12
IC50 [1]: 750 nM

Compound: CC(CC(=O)O)CC(=O)n1c(CCCc2ccccc2)cc2ccc(Cl)cc21 (centres undefined)
IC50 [1]: 210 nM

Compound: C[C@@H](CC(=O)O)CC(=O)c1c([C@@H](O)CCCCCc2ccccc2)n(C)c2ccc(Cl)cc12
IC50 [1]: 120 nM

Compound: C[C@@H](CC(=O)O)CC(=O)c1c(CCCCCCc2ccccc2)n(C)c2ccc(Cl)cc12
half-life [2]: 9.3 h
Drug uptake [3]: Active
concentration at 24 h [4]: > 20 µM
Drug metabolism [5]: Metabolite_Detected
Tmax [6]: 2.5 h
AUC(0-t) at 24 h [7]: 1080 µM·h
Cmax [8]: 79 µM

Compound: CC(CC(=O)O)CC(=O)c1c(C(O)CCCCCc2ccccc2)n(C)c2ccc(Cl)cc12 (centres undefined)
Drug uptake [3]: Active

Compound: CC(CC(=O)O)CC(=O)n1c(CCCCCCc2ccccc2)cc2ccc(Cl)cc21 (centres undefined)
IC50 [1]: 12 nM

Compound: CCCCC/C=C\C[C@H](O)/C=C/C=C\C=C\C(=O)CCCC(=O)O
IC50 [32]: 500 nM

Compound: C[C@H](CC(=O)O)CC(=O)c1c([C@H](O)CCCCCc2ccccc2)n(C)c2ccc(Cl)cc12
IC50 [1]: 260 nM

Compound: CC(CC(=O)O)CC(=O)n1c(CCCCc2ccccc2)cc2ccc(Cl)cc21 (centres undefined)
IC50 [1]: 18 nM

Compound: C[C@H](CC(=O)O)CC(=O)c1c([C@@H](O)CCCCCc2ccccc2)n(C)c2ccc(Cl)cc12
IC50 [1]: 0.38 to 0.69 nM
Drug uptake [3]: Active
concentration at 168 h [18]: 0.2 µM
concentration at 72 h [29]: 1.5 µM

Compound: CC(CC(=O)O)CC(=O)n1c(CCCCCc2ccccc2)cc2ccc(Cl)cc21 (racemic)
Tmax [9]: 2 h
AUC(0-t) at 24 h [10]: 294 µM·h
IC50 [1]: 2.1 nM
half-life [11]: 3 h
Cmax [12]: 55 µM
Drug metabolism [33]: Metabolite_Detected

Compound: CCCCCCc1cc2ccc(Cl)cc2n1C(=O)CC(C)CC(=O)O (racemic)
concentration at 8 h [35]: < 0.5 µM
Tmax [9]: 0.9 h
concentration at 1 h [36]: > 25 µM
AUC(0-t) at 24 h [10]: 55 µM·h
half-life [11]: 1.2 h
Cmax [12]: 27 µM

Results, then the compound that gave them:

Tmax [9]: 0.6 h
AUC(0-t) at 24 h [10]: 198 µM·h
IC50 [1]: 17 to 26 nM
half-life [11]: 0.7 h
Cmax [12]: 121 µM
Compound: CCCCCCc1c(C(=O)CC(C)CC(=O)O)c2cc(Cl)ccc2n1C (racemic)

Cmax [13]: 7.8 µM
Tmax [14]: 1.2 h
Tmax [9]: 1.3 h
Tmax [15]: 0.7 h
Tmax [16]: 0.7 h
AUC(0-t) at 24 h [10]: 684 µM·h
IC50 [1]: 0.12 nM
half-life [2]: 3.4 h
half-life [17]: 2.8 h
half-life [11]: 3.5 h
Drug uptake [3]: Active
concentration at 24 h [4]: 1 µM
concentration at 168 h [18]: 0.04 µM
AUC(0-t) at 24 h [19]: 26 µM·h
AUC(0-t) at 24 h [20]: 78 µM·h
Tmax [21]: 1.2 h
Tmax [6]: 0.8 h
half-life [22]: 1.1 h
Cmax [12]: 106 µM
AUC(0-t) at 24 h [23]: 13 µM·h
AUC(0-t) at 24 h [7]: 169 µM·h
Cmax [24]: 4.5 µM
Drug metabolism [25]: Metabolite_Detected
half-life [26]: 0.9 h
half-life [27]: 1.9 h
Cmax [8]: 32 µM
Cmax [28]: 18 µM
concentration at 72 h [29]: 0.16 µM
Cmax [30]: 35 µM
AUC(0-t) at 24 h [31]: 171 µM·h
Compound: C[C@H](CC(=O)O)CC(=O)c1c(CCCCCCc2ccccc2)n(C)c2ccc(Cl)cc12

IC50 [1]: 38 nM
Compound: CC(CC(=O)O)CC(=O)c1c(CCCCCC(F)(F)F)n(C)c2ccc(Cl)cc12 (centres undefined)

Tmax [9]: 2.5 h
AUC(0-t) at 24 h [10]: 1250 µM·h
IC50 [1]: 0.28 nM
half-life [11]: 7.4 h
Cmax [12]: 108 µM
Drug metabolism [34]: Metabolite_Detected
Compound: CC(CC(=O)O)CC(=O)c1c(CCCCCCc2ccccc2)n(C)c2ccc(Cl)cc12 (racemic)

concentration at 8 h [35]: 1.6 µM
Tmax [9]: 1 h
concentration at 1 h [36]: 36 µM
AUC(0-t) at 24 h [10]: 100 µM·h
half-life [11]: 1.6 h
Cmax [12]: 36 µM
Compound: CCCCCCc1c(C(=O)C[C@H](C)CC(=O)O)c2cc(Cl)ccc2n1C
